Assay results gathered from unrelated publications.
Each line is one published result; the experiments were not run side by side.

SMILES | test system | setting | concentration
O=S(=O)(c1ccc(-c2ccc3nccc(Nc4ccncn4)c3c2)cc1)N1CCOCC1 | female BALB/c mouse, plasma | intraperitoneal, 10 mg/kg, 15 min | 4460 ng/mL
O=c1nc(N2CCN(CC3CCCCC3)CC2)sc2c([N+](=O)[O-])cc(C(F)(F)F)cc12 | CD-1 mouse, plasma | intravenous, 10 mg/kg, 8 h | 44.4 ng/mL
COc1cc(F)c([C@@H]2CNC(=O)[C@H]2NC(=O)Nc2ccccc2)c(F)c1 | C57BL/6 mouse, plasma | oral, 3 mg/kg, 1 h | 107 nM
CC(C)(Nc1nc(-c2ccccn2)nc2ccccc12)c1ccccn1 | female BALB/c mouse, plasma | intravenous, 1 mg/kg, 8 h | 6 ng/mL
O=c1cc(-c2ccccc2)oc2c(O)c(O)ccc12 | male CD-1 mouse, brain | oral, 50 mg/kg, 30 min | 18 ng/g
CSc1cc(Oc2ccnc3[nH]c(=O)cnc23)ccc1NC(=O)Nc1cc(C(C)(C)C)nn1-c1ccccc1 | BALB/c mouse, plasma | oral, 10 mg/kg/day, 14 h | ~1000 nM
O=S(=O)(c1cccc(C(F)(F)F)n1)N1CCc2ccc(OCc3c(F)cccc3Cl)cc21 | mouse, plasma | intraperitoneal, 10 mg/kg, 4 h | 120 nM
COc1ccc2[nH]c3c(C)c4ccnc(C(=O)N[C@H](C)CN(C)C)c4cc3c2c1 | male C57BL/6 mouse, plasma | intraperitoneal, 10 mg/kg, 2 h, single dose | 40 nM
O=C(O)C1CCN(c2ncc(-c3ccc4c(c3)OCCCO4)s2)CC1 | male Swiss mouse, plasma | oral, 30 mg/kg, 30 min, single dose | 14800 ng/mL
O=S(=O)(c1cccc(C(F)(F)F)c1)N1CCc2ccc(OCc3c(F)cncc3Cl)cc21 | mouse, plasma | intraperitoneal, 10 mg/kg, 2 h | 410 nM
[2H]c1c([2H])c([2H])c(-c2ccc([C@H](Cn3ccnc3)NC(=O)c3ccc(-c4nnc(-c5ccccc5)o4)cc3)c(Cl)c2)c([2H])c1[2H] | BALB/c mouse, liver | oral, 25 mg/kg, 4 h, single dose | 17000 nM
CC(C)Oc1cccc(-c2cnc(N3CCC(C(N)=O)CC3)s2)c1 | male Swiss mouse, plasma | oral, 30 mg/kg, 2 h, single dose | 206 ng/mL
c1ccc(-c2nc(N3CCC(c4ccccn4)C3)c3ccccc3n2)nc1 (centres unmarked) | female BALB/c mouse, plasma | oral, 50 mg/kg, 4 h | 826 ng/mL
CC(C)CN(C[C@@H](O)[C@H](Cc1ccccc1)NC(=O)O[C@H]1CO[C@H]2OCC[C@H]21)S(=O)(=O)c1ccc(N)cc1 | BALB/c mouse, plasma | intravenous, 2.5 mg/kg, 3 h | 23.9 ng/mL
